The text below walks through data of ChEMBL document CHEMBL2093137, “WHO-TDR NTD Screening”.

Values after ≈ are worked out from the molar mass of the structure shown. A value given as a limit tells only on which side of the number the result lay.

In one data set the test system is Plasmodium falciparum K1. In words: WHO-TDR: Malaria. To be noted: Erythrocyte. The data set is classed as functional, organism-based, Homo sapiens. In short, it runs like this:
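Antiplasmodial potency, expressed as IC50, was measured in a whole-organism assay on intra-erythrocytic Plasmodium falciparum K1 in human red blood cells. The screened library held 10,000 diverse compounds from Life Chemicals.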

For data set [1], the system named is Trypanosoma brucei brucei. Description: WHO-TDR: Human African Trypanosomiasis (HAT). The data set is classed as functional, organism-based. To be noted: Squib-427. In short, it runs like this:
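Antiparasitic potency is reported as IC50. The screen covered 10,000 compounds from a diverse Life Chemicals library, filtered for drug-likeness and reactive groups, tested on whole bloodstream-form Trypanosoma brucei of the Squib 427 strain.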

Data set [2] in a line: WHO-TDR: Cytotoxicity. The data set is classed as toxicity, cell-based. To be noted: human, MRC5 cells.
For another data set, the system named is Leishmania infantum. Description: WHO-TDR: Leishmaniasis. Particulars: Macrophage. Type of data set: functional, organism-based, Mus musculus. The essentials:
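Antiparasitic potency, reported as IC50, was measured against intracellular Leishmania infantum amastigotes. The parasite strain was MHOM/MA(BE)/67, and murine peritoneal macrophages served as host cells for the screen of a 10,000-compound diverse library from Life Chemicals.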

Data set [3] deals with Onchocerca ochengi. In words: (§1) WHO-TDR: Onchocerciasis. Also on record: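 at 12.5 µM on microfilariae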. The data set is classed as functional. The essentials: (§2)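 Percent inhibition and IC50 describe activity against microfilariae of Onchocerca ochengi or Onchocerca lienalis, used as animal-pathogen substitutes for the human parasite. The compounds tested made up a 10,000-member diverse library from Life Chemicals.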

The test system of the next data set is Schistosoma mansoni. In words: WHO-TDR: Schistosomiasis. Type of data set: functional. The arrangement: concentration or dose not given beside the values. In short, it runs like this:
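Percent inhibition and IC50 describe activity against whole Schistosoma mansoni worms of the Puerto Rican strain, tested as larvae and/or adults. The compounds screened were a diverse set of 10,000 from Life Chemicals, filtered for drug-likeness and reactive groups. Testing followed previously published standard procedures, with a reference drug as positive control.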

The test system of data set [4] is Onchocerca ochengi. The data set is described as §1. Type of data set: functional. Also on record: concentration or dose not given beside the values. In short, it runs like this:
as §2
This is another data set of the same source.

In a further data set the test system is Trypanosoma cruzi. In words: WHO-TDR: Chagas disease. The data set is classed as functional, organism-based, Homo sapiens. Particulars: MRC5. The essentials: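 Whole-organism screen of a 10,000-compound diverse library from Life Chemicals, filtered for drug-likeness and reactive groups, against intracellular amastigotes of Trypanosoma cruzi Tulahuen CL2 beta-galactosidase strain grown in MRC-5SV2 human lung fibroblast host cells. The assay followed previously published standard procedures, with a reference drug as positive control. Antiparasitic potency is reported as IC50.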

Regarding `CCC(CO)Nc1nc(Nc2ccc(C)c(C)c2)c2nccnc2n1` (configuration not stated), the IC50 was over 10.2 µg/mL in the data set on Plasmodium falciparum K1; 3.66 µg/mL (≈ 10.8 µM) in data set [1]; over 10.2 µg/mL in data set [2]; over 10.2 µg/mL in the data set on Leishmania infantum; over 10.2 µg/mL with Trypanosoma cruzi. The “% Inhibition” value was determined as 0% in the data set with Onchocerca ochengi [3], 0% in the data set with Schistosoma mansoni and 100% with Onchocerca ochengi [4].

Regarding `CCOC(=O)c1ccc(NC(=O)CC2CCCCN2S(=O)(=O)c2ccc(OC)cc2)cc1` (configuration not stated), the IC50 is over 13.8 µg/mL in the data set with Plasmodium falciparum K1; 4.53 µg/mL (≈ 9.83 µM) in data set [1]; 2.03 µg/mL (≈ 4.4 µM) in data set [2]; over 13.8 µg/mL with Leishmania infantum; 0.449 µg/mL (≈ 0.975 µM) with Trypanosoma cruzi. For the same compound, the “% Inhibition” value with Onchocerca ochengi [3], in the data set on Schistosoma mansoni and in the data set with Onchocerca ochengi [4] was 0% throughout.

Regarding `Cc1nc2c(SCC#N)nnc(-c3ccccc3)c2s1`, the IC50 with Plasmodium falciparum K1 is 6.75 µg/mL (≈ 22.6 µM); in data set [1] it was 6.52 µg/mL (≈ 21.8 µM); in data set [2], over 8.95 µg/mL; in the data set with Leishmania infantum, over 8.95 µg/mL; with Trypanosoma cruzi, 0.444 µg/mL (≈ 1.49 µM). Further, the figures for the “% Inhibition” value with Onchocerca ochengi [3], in the data set on Schistosoma mansoni and in the data set on Onchocerca ochengi [4] were 0%, 0% and 25%, respectively.

Regarding `CCCc1cc(=O)[nH]c(-n2nc(C)cc2NC(=O)c2ccc(Br)o2)n1`, the IC50 was 0.703 µg/mL (≈ 1.73 µM) with Plasmodium falciparum K1; 0.39 µg/mL (≈ 0.96 µM) in data set [1]; 0.441 µg/mL (≈ 1.08 µM) in data set [2]; 3.94 µg/mL (≈ 9.71 µM) with Leishmania infantum; under 0.122 µg/mL in the data set on Trypanosoma cruzi. In addition, the “% Inhibition” value with Onchocerca ochengi [3] stood at 0%; in the data set with Schistosoma mansoni it was 75%; in the data set with Onchocerca ochengi [4] it was 50%.

As to `CCOc1cccc2cc(-c3csc(NC(=O)c4sc5ccccc5c4Cl)n3)oc12`, the IC50 in the data set with Plasmodium falciparum K1 is over 13.6 µg/mL; in data set [1], 0.237 µg/mL (≈ 0.521 µM); in data set [2], 0.237 µg/mL (≈ 0.521 µM); in the data set on Leishmania infantum it was 3.69 µg/mL (≈ 8.11 µM); with Trypanosoma cruzi, 11.8 µg/mL (≈ 25.9 µM). The “% Inhibition” value in the data set on Onchocerca ochengi [3], with Schistosoma mansoni and in the data set with Onchocerca ochengi [4] was 0% throughout.

For `Cc1nn2c(=O)[nH]c(SCc3ccccn3)nc2c1-c1ccccc1`, the IC50 (in the data set with Plasmodium falciparum K1; in data set [1]; in data set [2]; in the data set on Leishmania infantum; with Trypanosoma cruzi) was over 10.5 µg/mL each time. The “% Inhibition” value worked out at 0% with Onchocerca ochengi [3], 0% in the data set on Schistosoma mansoni and 100% in the data set with Onchocerca ochengi [4].

Consider `NC(=O)c1cc(-c2ccccc2)sc1NC(=O)Cc1ccc2c(c1)OCO2`, for which the IC50 was 5.1 µg/mL (≈ 13.4 µM) in the data set with Plasmodium falciparum K1; 3.65 µg/mL (≈ 9.6 µM) in data set [1]; over 11.4 µg/mL in data set [2]; over 11.4 µg/mL in the data set with Leishmania infantum; over 11.4 µg/mL in the data set with Trypanosoma cruzi. Also, the “% Inhibition” value was 0% in the data set with Onchocerca ochengi [3], 0% in the data set with Schistosoma mansoni and 100% with Onchocerca ochengi [4].

Take `Cc1ccc2c(c1)NC(=O)c1cc(NC(=O)C3CCCC3)ccc1O2`: the IC50 is 0.441 µg/mL (≈ 1.31 µM) with Plasmodium falciparum K1; over 10.1 µg/mL in data set [1]; over 10.1 µg/mL in data set [2]; over 10.1 µg/mL in the data set on Leishmania infantum; over 10.1 µg/mL in the data set on Trypanosoma cruzi. In addition, the “% Inhibition” value in the data set on Onchocerca ochengi [3], in the data set on Schistosoma mansoni and with Onchocerca ochengi [4] was 0% each time.

Regarding `Cc1cc(=O)n2c(n1)SCC2CC(=O)NCCC(c1ccccc1)c1ccccc1` (configuration not stated), the IC50 is 6.43 µg/mL (≈ 15.3 µM) in the data set with Plasmodium falciparum K1; 4.07 µg/mL (≈ 9.71 µM) in data set [1]; over 12.6 µg/mL in data set [2]; over 12.6 µg/mL with Leishmania infantum; over 12.6 µg/mL in the data set with Trypanosoma cruzi. Also, the “% Inhibition” value with Onchocerca ochengi [3] turned out to be 0%; in the data set with Schistosoma mansoni it was 0%; with Onchocerca ochengi [4], 100%.

As for `CCCc1cc(=O)[nH]c(-n2nc(C)cc2NC(=O)C23CC4CC(CC(C4)C2)C3)n1`, the 50% inhibitory concentration (IC50) in the data set on Plasmodium falciparum K1 was 0.119 µg/mL (≈ 0.3 µM); in data set [1], under 0.119 µg/mL; in data set [2] it was under 0.119 µg/mL; with Leishmania infantum it was 3.84 µg/mL (≈ 9.71 µM); in the data set on Trypanosoma cruzi, under 0.119 µg/mL. Further, the “% Inhibition” value in the data set with Onchocerca ochengi [3] was 75%; in the data set with Schistosoma mansoni, 100%; in the data set on Onchocerca ochengi [4], 100%.

With `COc1ccc(N2CCN(C(=O)c3csc(NC(=O)c4ccccc4)n3)CC2)cc1`, the IC50 in the data set on Plasmodium falciparum K1 is over 12.7 µg/mL; in data set [1], over 12.7 µg/mL; in data set [2], over 12.7 µg/mL; in the data set with Leishmania infantum it was 6.56 µg/mL (≈ 15.5 µM); with Trypanosoma cruzi, over 12.7 µg/mL. The “% Inhibition” value in the data set on Onchocerca ochengi [3] is on record as 0%; in the data set with Schistosoma mansoni it was 0%; in the data set on Onchocerca ochengi [4] it was 100%.

`O=S(=O)(Nc1nc2c(Cl)cccc2s1)c1ccc(Cl)cc1`: the IC50 was over 10.8 µg/mL in the data set with Plasmodium falciparum K1; over 10.8 µg/mL in data set [1]; over 10.8 µg/mL in data set [2]; over 10.8 µg/mL in the data set on Leishmania infantum; 10.2 µg/mL (≈ 28.4 µM) in the data set on Trypanosoma cruzi. Moreover, the “% Inhibition” value is 0% with Onchocerca ochengi [3], 0% in the data set with Schistosoma mansoni and 100% in the data set with Onchocerca ochengi [4].

Turning to `CCCc1cc(=O)[nH]c(-n2nc(C)cc2NC(=O)C2CC(=O)N(c3ccc(C)c(C)c3)C2)n1` (configuration not stated), the IC50 in the data set with Plasmodium falciparum K1 is over 13.5 µg/mL; in data set [1] it was 3.99 µg/mL (≈ 8.9 µM); in data set [2], 4.51 µg/mL (≈ 10 µM); in the data set with Leishmania infantum, 4.36 µg/mL (≈ 9.71 µM); in the data set with Trypanosoma cruzi, 1.28 µg/mL (≈ 2.86 µM). The entries for the “% Inhibition” value with Onchocerca ochengi [3], with Schistosoma mansoni and in the data set on Onchocerca ochengi [4] were 0%, 0% and 50%, respectively.

For the compound `NC(=O)c1cc(-c2ccccc2)sc1NC(=O)c1cc2ccccc2o1`, the 50% inhibitory concentration (IC50) (in the data set on Plasmodium falciparum K1; in data set [1]; in data set [2]; with Leishmania infantum; with Trypanosoma cruzi) was over 10.9 µg/mL in each case. Further, the entries for the “% Inhibition” value with Onchocerca ochengi [3], with Schistosoma mansoni and with Onchocerca ochengi [4] were 0%, 0% and 100%, respectively.

`COc1cc(CSc2nc(CC(=O)NCc3ccco3)cs2)cc(OC)c1`: the IC50 in the data set on Plasmodium falciparum K1 is over 12.1 µg/mL; in data set [1], over 1.21 µg/mL; in data set [2], 7.55 µg/mL (≈ 18.7 µM); in the data set with Leishmania infantum it was over 12.1 µg/mL; with Trypanosoma cruzi it was 2.99 µg/mL (≈ 7.4 µM). Further, the “% Inhibition” value in the data set with Onchocerca ochengi [3] is 0%; in the data set with Schistosoma mansoni, 0%; with Onchocerca ochengi [4], 100%.

For `O=C(Nc1nc(-c2ccncc2)cs1)C1CCCN(S(=O)(=O)c2cccs2)C1` (configuration not stated), the IC50 with Plasmodium falciparum K1 was over 13 µg/mL; in data set [1], 4.33 µg/mL (≈ 9.95 µM); in data set [2], 9.25 µg/mL (≈ 21.3 µM); in the data set on Leishmania infantum it was over 13 µg/mL; in the data set on Trypanosoma cruzi, 0.534 µg/mL (≈ 1.23 µM). The “% Inhibition” value in the data set on Onchocerca ochengi [3] is 0%; in the data set on Schistosoma mansoni, 0%; in the data set with Onchocerca ochengi [4] it was 50%.

As for `CC(C)CCN1C(=O)CCc2cc(NC(=O)c3cccc(Br)c3)ccc21`, the IC50 was over 12.5 µg/mL with Plasmodium falciparum K1; 3.5 µg/mL (≈ 8.42 µM) in data set [1]; over 12.5 µg/mL in data set [2]; over 12.5 µg/mL in the data set with Leishmania infantum; 3.35 µg/mL (≈ 8.08 µM) in the data set with Trypanosoma cruzi. Further, the “% Inhibition” value in the data set with Onchocerca ochengi [3] turned out to be 0%; with Schistosoma mansoni, 0%; in the data set with Onchocerca ochengi [4] it was 100%.

`CN(C)C(CNC(=O)c1ccc(-c2ccccc2)cc1)c1ccsc1` (configuration not stated): the IC50 was 8.47 µg/mL (≈ 24.2 µM) in the data set on Plasmodium falciparum K1; 0.395 µg/mL (≈ 1.13 µM) in data set [1]; over 10.5 µg/mL in data set [2]; over 10.5 µg/mL with Leishmania infantum; 3.32 µg/mL (≈ 9.49 µM) with Trypanosoma cruzi. For the same compound, the “% Inhibition” value with Onchocerca ochengi [3], in the data set with Schistosoma mansoni and in the data set with Onchocerca ochengi [4] was 0% each time.

On to `COc1ccc(S(=O)(=O)CC(=O)Nc2sc(-c3ccccc3)cc2C(N)=O)cc1`, for which the IC50 in the data set with Plasmodium falciparum K1 was 6.93 µg/mL (≈ 16.1 µM); in data set [1] it was 4.28 µg/mL (≈ 9.95 µM); in data set [2] it was over 12.9 µg/mL; in the data set with Leishmania infantum, over 12.9 µg/mL; in the data set on Trypanosoma cruzi it was over 12.9 µg/mL. Further, the “% Inhibition” value in the data set with Onchocerca ochengi [3] worked out at 0%; in the data set on Schistosoma mansoni, 0%; in the data set with Onchocerca ochengi [4], 100%.

The term IC50 denotes the midpoint of a concentration-inhibition curve. By % Inhibition is commonly meant the share of the control response that was lost under treatment.
